Measurements as given in ChEMBL document CHEMBL1142313, “Parallel synthesis of a series of potentially brain penetrant aminoalkyl benzoimidazoles” (Bioorg Med Chem, 2008).
The source made the active and inactive calls. The rule behind the calls is not given here.

Legend:
Format in all cases: functional, cell-based
[1] = molecular target: Neuronal acetylcholine receptor subunit alpha-7 (Rattus norvegicus) (UniProt Q05941); test: Agonist activity at rat alpha-7 nAChR expressed in GH4C1-F7 cells assessed as effect on calcium influx at 5 uM by FLIPR relative to nicotine
Sequence of Neuronal acetylcholine receptor subunit alpha-7 (Rattus norvegicus) (Q05941 whole entry): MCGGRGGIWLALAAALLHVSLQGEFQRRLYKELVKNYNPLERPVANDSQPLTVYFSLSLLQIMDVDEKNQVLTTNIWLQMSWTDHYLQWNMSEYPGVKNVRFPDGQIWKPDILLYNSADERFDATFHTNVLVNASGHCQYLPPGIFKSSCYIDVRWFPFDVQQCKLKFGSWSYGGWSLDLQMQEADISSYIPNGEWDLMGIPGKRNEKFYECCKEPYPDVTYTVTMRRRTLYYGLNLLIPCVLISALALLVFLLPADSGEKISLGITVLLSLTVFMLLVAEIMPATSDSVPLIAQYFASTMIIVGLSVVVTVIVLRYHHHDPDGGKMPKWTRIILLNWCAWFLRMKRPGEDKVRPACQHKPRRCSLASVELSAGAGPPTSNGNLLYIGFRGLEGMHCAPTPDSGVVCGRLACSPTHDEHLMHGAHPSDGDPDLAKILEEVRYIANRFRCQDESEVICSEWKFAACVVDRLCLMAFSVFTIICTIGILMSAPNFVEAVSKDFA
Procedure, shortened: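 GH4C1-F7 cells stably expressing rat alpha7 nAChR were seeded at 100,000/well on poly-D-lysine plates and loaded with Fluo-4 (with pluronic acid and probenecid) for 30 min at 37 °C.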

[2] = molecular target: Neuronal acetylcholine receptor subunit alpha-7 (Rattus norvegicus, UniProt Q05941); test: Agonist activity at rat alpha-7 nAChR expressed in GH4C1-F7 cells assessed as effect on calcium influx by FLIPR
Sequence of Neuronal acetylcholine receptor subunit alpha-7 (Q05941 whole entry): as above

[3] = molecular target: Neuronal acetylcholine receptor subunit alpha-7 (Rattus norvegicus) (UniProt Q05941); test: Reversal of agonist activity at rat alpha-7 nAChR expressed in GH4C1-F7 cells assessed as effect on calcium influx at 10 uM in presence of methyllycaconitine by FLIPR
Procedure, shortened: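 GH4C1-F7 rat alpha7-nAChR cells loaded with Fluo-4/probenecid at 37 °C for 30 min, then washed in HBSS-20 mM Hepes with 2.5 mM probenecid, with or without MLA 1 µM. Compound added and Ca2+ fluorescence read by FLIPR, every second for 1 min then every 30 s for 10 min. Peak height taken as max-min. A signal lost in the presence of MLA marks alpha7 selectivity.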

In the case of `CN1CCCC1CCn1c(Cc2ccc(Br)cc2)nc2ccccc21` (stereo unspecified), the Activity [1] is reported as greater than 20%, the EC50 [2] is reported as 2.7 µM and the Activity [3] is reported as “Active”.

`CN1CCN(CCCn2c(COc3cccc(Cl)c3)nc3ccccc32)CC1` was tested, and the Activity [1] was greater than 20% and the EC50 [2] was 10 µM.

With `Cc1ccc2nc(Cc3ccc(Br)cc3)n(CCCN(C)C)c2c1` the Activity [1] was greater than 20%, the EC50 [2] was 1.7 µM and the Activity [3] was “Active”.

`O=C(Nc1ccccc1F)OC1CN2CCC1CC2` (stereo unspecified) gave an EC50 [2] of 0.6 µM.

With `CN(C)CCCn1c(COc2ccccc2)nc2ccccc21` the Activity [1] was greater than 20%, the EC50 [2] was 2.6 µM and the Activity [3] was “Active”.

`CN1[C@@H]2CC[C@H]1C[C@H](NC(=O)Nc1ccc(Br)cc1)C2` gave an EC50 [2] of 0.2 µM.

`CN(C)CCCn1c(Cc2ccc(Br)cc2)nc2ccccc21` was tested, and the Activity [1] was greater than 20%, the EC50 [2] was 2.6 µM and the Activity [3] was “Active”.
